Our source for the cytotoxicity values is ChEMBL document CHEMBL4513216, “Probing the Open Global Health Chemical Diversity Library for Multistage-Active Starting Points for Next-Generation Antimalarials” (ACS Infect Dis, 2020).

The nature of the data set: Toxicity liver stage against HepG2, at 10uM. The settings on record: human, HepG2-A16-CD81EGFP cells; read-out: INHIBITION
The data set is classed as cell-based. Also noted: test concentration 10 uM, cell line HepG2-A16-CD81EGFP. In short, it runs like this:
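Uninfected HepG2-A16-CD81EGFP cells, 3 × 10^3 per well, 1536-well, plated on prespotted compound at 10 μM final, parasite-free screening media added to match infected plates; puromycin 10 μM positive, DMSO 0.5% negative; run in parallel with 48 h PbLuc assay at 37 °C, 5% CO2; viability by CellTiter-Glo luminescence, normalized to controls.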
With `COCc1cncc2c1CCN(C(=O)c1ccsc1)C2`, the cytotoxicity at 10 µM was 2.43%.
For `Cc1nocc1C(=O)N1CCCC2(CCN(c3cnn(C)c3)C2=O)C1` (centres undefined) the value was 2.43%.
On to `O=C(NC1CCCC1)N1CCCCC1c1nc(C2CC2)no1` (centres undefined), for which the cytotoxicity at 10 µM is -9.52%.
For `Cc1nc(NCCc2ccccc2)cc(C(=O)N2CCOCC2)n1` the value was -3.01%; for `CCn1ccc(C(=O)NCCCN2CCOCC2)n1`, -7.9%.
For `O=S(=O)(c1cn[nH]c1)N1CCC(O)(CN2CCOCC2)C1` (centres undefined) the value was 2.5%; for `CCOCCC(=O)NCCNc1nccc(C(F)(F)F)n1`, 2.88%; for `c1csc(N2CCN(c3ncnc4sccc34)CC2)n1`, 34.6%.
For `C[S+]([O-])c1ccc(CNc2ccc(F)cc2OC(F)F)cc1` (centres undefined) the value was 0.752%.
Consider `CC(C)CN(C(=O)Nc1cccc(C(=O)N(C)C)c1)C1CC1`, for which the cytotoxicity at 10 µM is -15.2%.
For `NS(=O)(=O)N1CCc2ccc(NC(=O)CCc3ccncc3)cc21` the value was 2.68%.
As for `Cc1c(C(=O)N(C)CC(C)O)sc2nc(C(F)(F)F)ccc12` (centres undefined), the cytotoxicity at 10 µM was -0.943%.
For `CC(C)c1noc(CN(C)C(c2ccc(F)cc2)c2cccnc2)n1` (centres undefined) the value was 5.66%; for `CN(C)S(=O)(=O)c1ccc(CN2CCC(c3ccccc3)C2)o1` (centres undefined), 17.5%.
For `Cc1ccc(CNCCOc2ccc(S(C)(=O)=O)cc2)cc1` the value was -9.12%; for `Cn1nnc2cc(C(=O)N3CCCC3Cc3ccccc3)ccc21` (centres undefined), -14.7%; for `Cn1ccnc1CN1CCc2c(COCC3CC3)nn(C)c2C1`, 8.68%.
For `Cc1ccc2c(c1)C(N1CCOCC1)CC21CCNCC1` (centres undefined) the value was -116%; for `CN1CCC(CO[C@H]2CN(C(=O)c3cccn3C)[C@@H]3COC[C@H]23)CC1`, -109%.
On to `CC(C)CN(Cc1ccccn1)Cc1ccccc1C(=O)O`, for which the cytotoxicity at 10 µM was 2.51%.
The value for `Cc1nn(C)cc1C(=O)N1CCCn2nc(CN3CC[C@H](F)C3)cc2C1` was -7.88%; that for `c1cncc(OCCCNC2COc3ccccc3C2)c1` (centres undefined) was -7.84%; that for `c1cc(CN2CCC(CCn3cccn3)CC2)cc(Cn2cccn2)c1` was -1.58%.
The value for `CN(CCN1CCCCC1=O)Cc1cc2cc3c(cc2[nH]c1=O)OCO3` was -6.21%; that for `O=C(c1cccnc1)C1CCCN(c2nnc(C3CC3)o2)C1` (centres undefined) was 6.59%.
In the case of `CC1CCC(NCCCN2CCOCC2)CC1` (centres undefined), the cytotoxicity at 10 µM is -6.58%.
Take `CN1CCN(C(=O)c2cn3ccsc3n2)[C@H]2CS(=O)(=O)C[C@H]21`: the cytotoxicity at 10 µM was -1.27%.
Regarding `Cc1nc(N)ncc1C(=O)N1CCCC(CCc2ccc(F)c(F)c2)C1` (centres undefined), the cytotoxicity at 10 µM was -4.51%.
For `Cc1ccc(-c2noc(CN3CCc4cncnc4C3)n2)cc1` the value was 1.04%; for `CC(C)c1nccn1C1CCCN(C(=O)c2cnc[nH]2)C1` (centres undefined), -0.808%; for `Nc1nc(CN2CCOC(Cn3cncn3)C2)nc2ccccc12` (centres undefined), -0.734%.
For `CC(NC(=O)CN(C)S(C)(=O)=O)c1nnc2n1CCCCC2` (centres undefined) the value was -10.2%.
As for `COc1ccc(CC(=O)N2CC[C@@H](OC)[C@@H]2Cc2cccnc2)cc1`, the cytotoxicity at 10 µM came to 8.48%.
For `Cn1cc(CN2CCC3(CC2)CCN(C(=O)c2cscn2)C3)cn1` the value was -2.45%; for `CCN1CC2(CC1=O)CN(Cc1ccncc1)CCN(C(=O)C(C)C)C2` (centres undefined), -0.182%; for `O=S(=O)(c1cccnc1)N1C[C@H]2CCC[C@@]2(COc2ccccn2)C1`, 7.05%.
For `O=C([C@@H]1CSCN1)N1CC2(CCNCC2)c2cc(Cl)ccc21` the value was 4.33%; for `Cn1cnc2c(-c3ccccc3)nc(C3CCNCC3)cc21`, -109%; for `Cc1ccc(CN2CC[C@H]3C[C@H](C(=O)N4CCCO4)O[C@@H]3C2)o1`, 7.11%.
